Measured values from ChEMBL document CHEMBL3621045, “Structural Insights Lead to a Negamycin Analogue with Improved Antimicrobial Activity against Gram-Negative Pathogens” (ACS Med Chem Lett, 2015).
In brackets after ≈: the same amount, converted by molar mass.

How the values were obtained:
[1] = tested on: Escherichia coli; experiment: Inhibition of transcription-translation process in Escherichia coli; assay type: functional
[2] = tested on: Escherichia coli; experiment: microbe, parasite or virus in culture; conditions: ATCC 25922
[3] = tested on: Acinetobacter baumannii; experiment: Antibacterial activity against Acinetobacter baumannii ARC 3495; assay type: functional
[4] = tested on: Escherichia coli; experiment: microbe, parasite or virus in culture; conditions: ATCC 25922; remark: listed apart in the source
[5] = tested on: Pseudomonas aeruginosa; experiment: Antibacterial activity against Pseudomonas aeruginosa PAO1; assay type: functional
[6] = tested on: Pseudomonas aeruginosa; experiment: Antibacterial activity against mexABCDXY-deficient Pseudomonas aeruginosa PAO1; assay type: functional
[7] = tested on: Klebsiella pneumoniae; experiment: Antibacterial activity against Klebsiella pneumoniae ATCC 700603; assay type: functional
[8] = tested on: Pseudomonas aeruginosa; experiment: Ratio of MIC for Pseudomonas aeruginosa PAO1 to MIC for mexABCDXY-deficient Pseudomonas aeruginosa PAO1; assay type: functional
Procedure, shortened: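 MICs in μg/mL were determined for P. aeruginosa PAO1 and its isogenic efflux-pump knockout strain. Analogues were tested up to their highest soluble concentrations. The value is the parent-strain MIC divided by the knockout-strain MIC.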

Molecule	IC50 ([1]; Escherichia coli) [µM]	MIC [2] [µg/mL]	MIC [3] [µg/mL]	MIC [4] [µg/mL]	MIC [5] [µg/mL]	MIC [6] [µg/mL]	MIC [7] [µg/mL]	IC50 [1] [µM]	Ratio [8]
CN(CC(=O)O)NC(=O)C[C@H](N)C[C@@H](O)CNCCC(N)=O	4	> 256	> 256	256 (≈ 802 µM)	> 256	> 256	> 256		
CN(CC(=O)O)NC(=O)C[C@H](N)C[C@@H](O)CNC[C@@H](O)CN	2.5	256 (≈ 797 µM)	128 (≈ 398 µM)	64 (≈ 199 µM)	256 (≈ 797 µM)	128 (≈ 398 µM)	64 (≈ 199 µM)		
CC(CCN)NC[C@H](O)C[C@@H](N)CC(=O)NN(C)CC(=O)O (stereo partly drawn)	0.44	16 (≈ 50.1 µM)	8 (≈ 25 µM)	16 (≈ 50.1 µM)	32 (≈ 100 µM)	32 (≈ 100 µM)	8 (≈ 25 µM)		
CN(CC(=O)O)NC(=O)C[C@H](N)C[C@@H](O)CNC(CCN)c1ccccc1 (stereo partly drawn)	2.3	256 (≈ 671 µM)	> 256	128 (≈ 336 µM)	> 256	32 (≈ 83.9 µM)	64 (≈ 168 µM)		
CN(CC(=O)O)NC(=O)C[C@H](N)C[C@@H](O)[C@H](N)CO	78	> 512	> 512		> 512		> 512		
CN(CC(=O)O)NC(=O)C[C@@H](N)C[C@@H](O)CNCCCN	2.8	128 (≈ 419 µM)	32 (≈ 105 µM)	128 (≈ 419 µM)	128 (≈ 419 µM)	128 (≈ 419 µM)	64 (≈ 210 µM)		
CN(CC(=O)O)NC(=O)C[C@H](N)CCCN	3.3	128 (≈ 551 µM)	128 (≈ 551 µM)		128 (≈ 551 µM)		128 (≈ 551 µM)		
CN(CC(=O)O)NC(=O)C[C@H](N)C[C@@H](O)CNCCCNC(=N)N	1.7	512 (≈ 1470 µM)	64 (≈ 184 µM)	256 (≈ 737 µM)	512 (≈ 1470 µM)	256 (≈ 737 µM)	128 (≈ 368 µM)		
CN(CC(=O)O)NC(=O)C[C@H](N)C[C@@H](O)CNCCF	2.3	64 (≈ 217 µM)	128 (≈ 435 µM)	128 (≈ 435 µM)	> 256	256 (≈ 870 µM)	64 (≈ 217 µM)		
CN(CC(=O)O)NC(=O)C[C@H](N)C[C@H](O)CN	51	1020 (≈ 4120 µM)	512 (≈ 2060 µM)		> 1020		1020 (≈ 4120 µM)		
CC(C(=O)NN(C)CC(=O)O)[C@H](N)C[C@@H](O)CN (stereo partly drawn)	12	128 (≈ 488 µM)	128 (≈ 488 µM)		≥ 256		≥ 256		
CN(CC(=O)O)NC(=O)C[C@H](N)C[C@@H](O)CNCc1ccccc1	1	128 (≈ 378 µM)	> 256		> 256		128 (≈ 378 µM)		
COCCNC[C@H](O)C[C@@H](N)CC(=O)NN(C)CC(=O)O	5.3	> 256	256 (≈ 836 µM)	128 (≈ 418 µM)	> 256	> 256	128 (≈ 418 µM)		
CN(CC(=O)O)NC(=O)C[C@H](N)C[C@@H](O)CNCCCCN	0.74	32 (≈ 100 µM)	16 (≈ 50.1 µM)	32 (≈ 100 µM)	128 (≈ 401 µM)	64 (≈ 200 µM)	16 (≈ 50.1 µM)		
GENTAMICIN [listing 1 of 2 here]								0.4	
CN(CC(=O)O)NC(=O)C[C@@H](N)C[C@@H](O)CN	13	> 256	256 (≈ 1030 µM)		> 256		256 (≈ 1030 µM)		
CN(CC(=O)O)NC(=O)C[C@H](N)C[C@@H](O)CNCCO	0.63	64 (≈ 219 µM)	64 (≈ 219 µM)	128 (≈ 438 µM)	512 (≈ 1750 µM)	128 (≈ 438 µM)	64 (≈ 219 µM)		
CN(CC(=O)O)NC(=O)C[C@H](N)C[C@@H](F)CN	2.9	64 (≈ 256 µM)	128 (≈ 511 µM)		128 (≈ 511 µM)		64 (≈ 256 µM)		
CN(CC(=O)O)NC(=O)C[C@H](N)[C@@H](O)[C@@H](O)CN	3.2	> 64	64 (≈ 242 µM)		> 64		> 64		
CN(CC(=O)O)NC(=O)C[C@H](N)C[C@@H](O)CNCCN	2.1	64 (≈ 220 µM)	64 (≈ 220 µM)	64 (≈ 220 µM)	128 (≈ 439 µM)	64 (≈ 220 µM)	32 (≈ 110 µM)		
CN(CC(=O)O)NC(=O)C[C@H](N)C[C@@H](O)CNC[C@H](O)CN	0.73	64 (≈ 199 µM)	32 (≈ 99.6 µM)	32 (≈ 99.6 µM)	128 (≈ 398 µM)	64 (≈ 199 µM)	64 (≈ 199 µM)		
CNCCCNC[C@H](O)C[C@@H](N)CC(=O)NN(C)CC(=O)O	5.8	256 (≈ 801 µM)	64 (≈ 200 µM)	256 (≈ 801 µM)	256 (≈ 801 µM)	256 (≈ 801 µM)	64 (≈ 200 µM)		
GENTAMICIN [listing 2 of 2 here]			> 64		1	0.13	8		

Molecule	IC50 ([1]; Escherichia coli) [µM]	MIC [2] [µg/mL]	MIC [3] [µg/mL]	MIC [4] [µg/mL]	MIC [5] [µg/mL]	MIC [6] [µg/mL]	MIC [7] [µg/mL]	IC50 [1] [µM]	Ratio [8]
CN(CC(=O)O)NC(=O)C[C@H](N)C[C@@H](O)CNCC(F)CN (stereo partly drawn)	3.6	256 (≈ 792 µM)	256 (≈ 792 µM)	128 (≈ 396 µM)	256 (≈ 792 µM)	128 (≈ 396 µM)	128 (≈ 396 µM)		
CN(CC(=O)O)NC(=O)C[C@H](N)C[C@@H](O)CNCC1CCNC1 (stereo partly drawn)	3.3	256 (≈ 772 µM)	64 (≈ 193 µM)	256 (≈ 772 µM)	256 (≈ 772 µM)	128 (≈ 386 µM)	128 (≈ 386 µM)		
CCN(CC(=O)O)NC(=O)C[C@H](N)C[C@@H](O)CN	7.4	256 (≈ 976 µM)	256 (≈ 976 µM)		128 (≈ 488 µM)		128 (≈ 488 µM)		
CN(CC(=O)O)NC(=O)C[C@H](N)C[C@@H](O)CNCC(N)CN (stereo partly drawn)	10	128 (≈ 400 µM)	32 (≈ 99.9 µM)	128 (≈ 400 µM)	128 (≈ 400 µM)	128 (≈ 400 µM)	64 (≈ 200 µM)		
CN(CC(=O)O)NC(=O)C[C@@H](N)C[C@H](O)CN	12	512 (≈ 2060 µM)	128 (≈ 516 µM)		256 (≈ 1030 µM)		256 (≈ 1030 µM)		
CN(CC(=O)O)NC(=O)C[C@H](N)C[C@@H](O)[C@@H](N)CO	7.3	> 128	128 (≈ 460 µM)		> 128		> 128		
CN(CC(=O)O)NC(=O)C[C@H](N)C[C@@H](O)CN [NEGAMYCIN]	1.7	16 (≈ 64.4 µM)	16 (≈ 64.4 µM)	16 (≈ 64.4 µM)	32 (≈ 129 µM)	16 (≈ 64.4 µM)	32 (≈ 129 µM)		
CN(CC(=O)O)NC(=O)C[C@H](N)C[C@H](F)CN	26	> 512	> 512		> 512		> 512		
CCNC[C@H](O)C[C@@H](N)CC(=O)NN(C)CC(=O)O	0.5	64 (≈ 232 µM)	64 (≈ 232 µM)		512 (≈ 1850 µM)		64 (≈ 232 µM)		
NC[C@H](O)C[C@@H](N)CC(=O)NNCC(=O)O	34	> 64	> 64		> 64		> 64		
CN(CC(=O)O)NC(=O)C[C@H](N)C[C@@H](O)CNCC1CNC1	3.9	256 (≈ 807 µM)	128 (≈ 403 µM)	128 (≈ 403 µM)	256 (≈ 807 µM)	128 (≈ 403 µM)	64 (≈ 202 µM)		
CN(CC(=O)O)N(C)C(=O)C[C@H](N)C[C@@H](O)CN	> 100	> 256	> 256		> 256		> 256		
CN(CC(=O)O)NC(=O)C[C@H](N)C[C@@H](O)CNCCCN	0.34	8 (≈ 26.2 µM)	4 (≈ 13.1 µM)	16 (≈ 52.4 µM)	16 (≈ 52.4 µM)	8 (≈ 26.2 µM)	4 (≈ 13.1 µM)		
CN(CC(=O)O)NC(=O)C[C@H](N)C[C@@H](O)CNCc1ccccn1	11	> 256	> 256	256 (≈ 754 µM)	> 256	> 256	> 256		
CN(C)[C@@H]1C(O)=C(C(N)=O)C(=O)[C@@]2(O)C(O)=C3C(=O)c4c(O)cccc4[C@@](C)(O)[C@H]3C[C@@H]12 [TETRACYCLINE]	1.4	1 (≈ 2.25 µM)	> 64	0.5 (≈ 1.13 µM)	32 (≈ 72 µM)	0.25 (≈ 0.563 µM)	16 (≈ 36 µM)		128
CN(C)CCCNC[C@H](O)C[C@@H](N)CC(=O)NN(C)CC(=O)O	15	> 256	256 (≈ 768 µM)	> 256	> 256	> 256	256 (≈ 768 µM)		
CN(CC(=O)O)NC(=O)C[C@H](N)[C@H](O)[C@@H](O)CN	43	> 256	> 256		> 256		> 256		
NC[C@H](O)C[C@@H](N)CC(=O)NOCC(=O)O	> 100	> 256	> 256		> 256		> 256		
CC(CN)CNC[C@H](O)C[C@@H](N)CC(=O)NN(C)CC(=O)O (stereo partly drawn)	1.1	32 (≈ 100 µM)	16 (≈ 50.1 µM)	16 (≈ 50.1 µM)	32 (≈ 100 µM)	16 (≈ 50.1 µM)	16 (≈ 50.1 µM)		
CC(N)CCNC[C@H](O)C[C@@H](N)CC(=O)NN(C)CC(=O)O (stereo partly drawn)	3.4	64 (≈ 200 µM)	64 (≈ 200 µM)	64 (≈ 200 µM)	128 (≈ 401 µM)	64 (≈ 200 µM)	64 (≈ 200 µM)		
CC(=O)NCCCNC[C@H](O)C[C@@H](N)CC(=O)NN(C)CC(=O)O	19	> 512	> 512	> 512	> 512	> 512	> 512		
CN(CC(=O)O)NC(=O)C[C@H](N)C[C@@H](O)CNCCCO	11	512 (≈ 1670 µM)	256 (≈ 836 µM)	128 (≈ 418 µM)	> 1020	1020 (≈ 3340 µM)	512 (≈ 1670 µM)		
